Laboratory results: ChEMBL document CHEMBL4145530, “Design, synthesis and pharmacological evaluation of N-benzyl-piperidinyl-aryl-acylhydrazone derivatives as donepezil hybrids: Discovery of novel multi-target anti-alzheimer prototype drug candidates” (Eur J Med Chem, 2018)
Calls of active or inactive are those of the source. No cut-off for these calls is given here.

How the values were obtained:
PBMC = test: cells; type: ADME, cell-based; settings: Homo sapiens, 6 h
Mus musculus [1] = test: (§1) Anti-inflammatory activity in C57Bl/6 mouse model of amyloid beta (1 to 42) oligomer-induced neuroinflammation assessed as inhibition of microgliosis in CA1 region of ipsilateral hippocampus at 100 mg/kg, ip pretreated for 1.5 hrs followed by amyloid beta (1 to 42) oligomer addition and measured after 7 days by Iba-1 staining based assay; type: functional, organism-based
How it was run: (§2)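 Male C57Bl/6 mice (25–30 g) got 100 mg/kg i.p. or vehicle 1.5 h before a unilateral right-hippocampal injection of Aβ1-42 oligomers (400 pmol/0.5 µL) or PBS. The oligomers were made by diluting the DMSO stock into PBS at 40 µM and holding at 4 °C for 48 h. After 7 days, brain sections were stained for Iba-1 (antigen retrieval, fluorescent secondary) and five CA1 images per hippocampus were taken; pixel density was read, n=10.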

[2] = biological target: T1, Prostaglandin G/H synthase 1 (Ovis aries) (UniProt P05979); test: Inhibition of ovine COX1 at 10 uM using arachidonic acid as substrate preincubated for 120 mins followed by substrate addition measured for 5 secs by chemiluminescence assay relative to control
T1 sequence (whole entry): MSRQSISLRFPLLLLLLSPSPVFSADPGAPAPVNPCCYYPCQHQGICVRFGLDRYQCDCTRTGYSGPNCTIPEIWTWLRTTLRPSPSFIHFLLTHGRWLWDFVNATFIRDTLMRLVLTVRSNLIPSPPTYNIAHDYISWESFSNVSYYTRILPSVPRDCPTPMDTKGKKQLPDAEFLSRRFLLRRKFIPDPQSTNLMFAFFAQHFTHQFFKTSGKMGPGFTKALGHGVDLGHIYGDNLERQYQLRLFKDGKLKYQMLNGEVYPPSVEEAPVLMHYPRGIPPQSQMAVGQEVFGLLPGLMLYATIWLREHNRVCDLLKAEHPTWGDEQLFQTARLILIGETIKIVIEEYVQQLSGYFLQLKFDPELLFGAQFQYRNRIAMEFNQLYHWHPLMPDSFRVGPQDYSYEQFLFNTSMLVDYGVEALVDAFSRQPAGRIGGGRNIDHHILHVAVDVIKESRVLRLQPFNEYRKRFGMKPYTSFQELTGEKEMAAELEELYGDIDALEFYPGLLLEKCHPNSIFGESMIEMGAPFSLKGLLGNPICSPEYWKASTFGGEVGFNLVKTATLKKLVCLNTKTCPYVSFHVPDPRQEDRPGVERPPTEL
How it was run: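 COX-1 or COX-2 with heme was preincubated 120 min with compound (10 µM) in assay buffer. Arachidonic acid and a chemiluminescent substrate were then added at room temperature and peroxidative activity was read for 5 s; ibuprofen was the reference. Selectivity index was taken as the ratio of maximum COX-2 inhibition to COX-1 inhibition. Two independent experiments.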

THP-1 [3] = test: Anti-inflammatory activity in human THP1 cells assessed as inhibition of LPS-induced TNFalpha production at 10 uM after 24 hrs by ELISA relative to control; type: functional; settings: THP-1, 24 h
How it was run: (§3)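 Human monocytic THP-1 cells (5×10^5 cells/mL) were given LPS 1 µg/mL with or without compound at 10 µM for 24 h. Cells were spun out at 500 × g and the medium kept at −80 °C. Secreted IL-1β and TNFα were measured with high-sensitivity ELISA. Three independent experiments.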

Mus musculus [4] = test: as §1, with “Toxicity” for “Anti-inflammatory activity”, “induction” for “inhibition”, “neurodegeneration” for “microgliosis”, “Fluoro-Jade C” for “Iba-1”, “based fluorescence microscopic” for “based”; type: organism-based; settings: in vivo, 168 h
How it was run: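 C57Bl/6 male mice were dosed i.p. at 100 mg/kg 1.5 h before stereotactic right intrahippocampal Aβ1-42 oligomer injection (400 pmol/0.5 µL), with PBS as control. After 7 days, hippocampal sections were stained with Fluoro-Jade C (0.0001%) after NaOH/ethanol and permanganate steps. Five CA1 images per hippocampus were imaged under fluorescence and pixel intensity quantified, n=10.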

Mus musculus [5] = test: as §1, with “Proinflammatory” for “Anti-inflammatory”, “induction” for “inhibition”, “contralateral” for “ipsilateral”; type: organism-based; settings: in vivo, 168 h
How it was run: as §2

THP-1 [6] = test: Anti-inflammatory activity in human THP1 cells assessed as inhibition of LPS-induced IL-1beta production at 10 uM after 24 hrs by ELISA relative to control; type: functional; settings: THP-1, 24 h
How it was run: as §3

Mus musculus [7] = test: Inhibition of serum COX1 level in Swiss mouse model of carragenan-induced paw edema at 100 mM/kg, po pretreated for 1 hr followed by carrageenan treatment measured after 3 hrs by ELISA; type: functional
How it was run: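 Swiss mice (n=8) received compound (100 mM/kg) or vehicle orally 1 h before intraplantar carrageenan; indomethacin was the positive control. Three hours later, blood was drawn from the heart under chloral hydrate anaesthesia and serum was collected. COX-1 and COX-2 protein was measured by sandwich ELISA read at 450 nm and expressed as percent COX level.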

Mus musculus [8] = test: Anti-inflammatory activity in Swiss mouse assessed as reduction in carrageenan-induced paw edema by measuring paw volume […] po pretreated for 1 hr followed by carrageenan injection and measured after 1 to 5 hrs by plethysmometric method (reference value: 67.73 +/- 4.2 uL); type: functional
How it was run: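 Male Swiss mice (22–28 g) were fasted overnight and dosed orally with vehicle (2% DMSO in sterile saline), compound or indomethacin 1 h before intraplantar carrageenan. Groups (n=10) were matched on basal paw volume. Right hind paw volume was read by plethysmometer at 1, 3 and 5 h and expressed as change from basal.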

SH-SY5Y = test: Neuroprotection in human SH-SY5Y cells assessed as inhibition of amyloid beta (1 to 42) oligomer-induced early neurotoxic event by measuring decrease in MTT formazan exocytosis at 10 uM after 4 hrs by microscopic method; type: functional, cell-based
How it was run: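 SH-SY5Y cells (3×10^4/well) were grown 24 h, then co-treated with compound and Aβ1-42 oligomers (10 µM) for 4 h at 37 °C. Medium was replaced by MTT in PBS for 2 h. Needle-like exocytosed formazan crystals on the cell surface were assessed by light microscopy. Three independent experiments.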

Structure (SMILES): O=C(N/N=C/c1ccc(F)cc1)c1ccc(CN2CCCC(O)C2)cc1 (stereo not drawn)
- IC50 (PBMC): > 100 µM
- inhibition (Mus musculus [1]): Active
- inhibition [2]: 64%
- inhibition at 10 µM (THP-1 [3]): 69%
- Activity (Mus musculus [4]): Toxic
- Activity (Mus musculus [5]): Non-Toxic
- inhibition at 10 µM (THP-1 [6]): 31%
- inhibition (INH) (Mus musculus [7]): 34%
- Activity (Mus musculus [8]): 20 µL

Structure (SMILES): O=C(N/N=C/c1ccc(Cl)cc1)c1ccc(CN2CCCC(O)C2)cc1 (stereo not drawn)
- IC50 (PBMC): > 100 µM
- inhibition (Mus musculus [1]): Active
- inhibition (SH-SY5Y): Active
- inhibition [2]: 51%
- inhibition at 10 µM (THP-1 [3]): 98%
- Activity (Mus musculus [5]): Non-Toxic
- inhibition at 10 µM (THP-1 [6]): 29%
- inhibition (INH) (Mus musculus [7]): 27%
- Activity (Mus musculus [8]): 17.14 µL
